Like-named read-outs stand apart in the source and are kept apart here.
Experiments:
[1] = test system: NTMT1 and NTMT2; settings: cited from earlier work
[2] = target: T1, NTMT1 (Homo sapiens, UniProt Q9BV86); settings: read-out: cellular IC50; HCT116; cited from earlier work
T1 sequence (Q9BV86 1-223): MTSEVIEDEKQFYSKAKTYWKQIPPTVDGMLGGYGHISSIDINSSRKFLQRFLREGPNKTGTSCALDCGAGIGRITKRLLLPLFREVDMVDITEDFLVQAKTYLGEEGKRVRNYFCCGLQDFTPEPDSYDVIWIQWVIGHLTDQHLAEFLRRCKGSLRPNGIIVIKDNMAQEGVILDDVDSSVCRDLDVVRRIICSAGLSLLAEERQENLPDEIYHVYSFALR

[3] = target: T1, NTMT1; settings: read-out: cellular IC50; HT29; cited from earlier work
[4] = test system: ntmt1 KO HCT116 cells; assay: Cell proliferation assay; assay type: cell-based, human; settings: ntmt1 KO HCT116, various concentrations, 72 h
[5] = test system: eGFP; assay: Control with plasmid expressing only eGFP in HCT116; assay type: cell-based, human; settings: HCT116, 100 μM, 24 h
[6] = test system: HT29; assay: Cytotoxicity, WST-8 assay, HT29; assay type: cell-based, human; settings: HT29, up to 64 μM, 24 h
Summary of the method: (§1)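 Cells were seeded at 5×10^3 per well and cultured 24 h. They were then exposed to a range of test compound concentrations or DMSO vehicle. A solution of 5 mM WST-8 plus 0.2 mM 1-methoxyphenazinium salt in 150 mM NaCl was added, followed by 3 h at 37 °C in 5% CO₂. Absorbance was read at 490 nm. Triplicates.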

[7] = target: NTMT1-eGFP fusion protein (Homo sapiens, UniProt Q9BV86); assay: NTMT1 degradation visualized by fluorescence; assay type: cell-based; settings: HCT116, 100 μM, 24 h
Summary of the method: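 HCT116 cells were seeded at 1.5×10^5 per well. After 12 h they were transfected with pEGFP-n1-NTMT1 or empty pEGFP-n1 using Lipofectamine 3000 in reduced-serum medium with 20% FBS, for 8 h. Cells recovered 24 h in complete medium, then received 100 μM degrader or DMSO for 24 h. The GFP fusion was imaged on an inverted fluorescence microscope.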

[8] = target: NTMT2 (Homo sapiens, UniProt Q5VVY1); assay: Selectivity: NTMT2 protein level in HCT116 and HT29; assay type: cell-based; settings: 24 h
Summary of the method: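 HCT116 and HT29 cells were treated with a range of degrader concentrations for 24 h. Lysates were resolved by SDS-PAGE, and NTMT1, NTMT2 and β-actin band regions were cut from the same membrane. These were probed with rabbit anti-NTMT1, anti-NTMT2 and anti-actin, then goat anti-rabbit secondary and chemiluminescence. Triplicates.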

[9] = target: T1, NTMT1; assay: Degradation of NTMT1 in HCT116; assay type: cell-based; settings: for DC50: read-out: DC50, NTMT1 degradation, HCT116, 24 h, Western blot; for fold less potent than degrader 1 (DC50): HCT116
Summary of the method: (§2)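 Cells were seeded at 8×10^4 per well, grown 24 h, then treated with graded concentrations for 24 h or at 50 μM over a time course, with DMSO control. Lysis was in Tris pH 8.0/NaCl/NP-40/Triton buffer, followed by BCA. 20 μg protein was run on 10% SDS-PAGE with PVDF transfer. Membranes were probed with rabbit anti-NTMT1 and anti-β-actin overnight at 4 °C, then chemiluminescence. Densitometry was normalised to DMSO, and DC50 was derived from these values. Triplicates.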

[10] = test system: HCT116; assay: Cytotoxicity, WST-8 assay, HCT116; assay type: cell-based, human; settings: HCT116, up to 64 μM, 24 h
Summary of the method: as §1

[11] = test system: calreticulin (CALR); assay: CALR expression by Western blot; assay type: cell-based, human; settings: HCT116, 25 μM, 24 h
Summary of the method: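 HCT116 cells were treated at 25 μM for 24 h alongside the inhibitor comparator. Cells were lysed at 4 °C for 1 h in Tris pH 8.0/NaCl/NP-40/Triton X-100 buffer with protease inhibitor, and protein was quantified by BCA. 10 μg protein was run on 8% SDS-PAGE and transferred to PVDF. Blots were probed with rabbit anti-CALR and anti-β-actin, detected by chemiluminescence and quantified by densitometry. Triplicates.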

[12] = target: T1, NTMT1; assay: Degradation of NTMT1 in HT29; assay type: cell-based; settings: for DC50: read-out: DC50, NTMT1 degradation, HT29, 24 h, Western blot
Summary of the method: as §2

Chain of NTMT2 (Q5VVY1 whole entry): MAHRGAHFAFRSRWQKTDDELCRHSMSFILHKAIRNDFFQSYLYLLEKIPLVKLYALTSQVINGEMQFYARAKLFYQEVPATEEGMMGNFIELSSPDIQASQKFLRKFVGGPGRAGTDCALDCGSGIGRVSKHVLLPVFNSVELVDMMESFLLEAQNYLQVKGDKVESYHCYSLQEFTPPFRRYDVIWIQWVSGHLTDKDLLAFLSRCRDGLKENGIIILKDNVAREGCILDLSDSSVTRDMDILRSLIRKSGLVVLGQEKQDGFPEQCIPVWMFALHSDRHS

SMILES | antiproliferative effect on ntmt1 KO cells [4] | cytotoxicity (cell viability, WST-8) [6] | DC50 [9] [µM] | cytotoxicity (cell viability, WST-8) [10] | DC50 [12] [µM] | fold less potent than degrader 1 (DC50) [9] [fold] | also measured
NCCCC[C@H](NC(=O)[C@@H]1CCCN1C(=O)Cc1ccc(O)cc1)C(=O)N[C@@H](CCCN=C(N)N)C(N)=O [BM30] |  |  |  |  |  |  | selectivity toward NTMT1 and NTMT2 [1]: nonselective inhibitor
NCCCC[C@H](NC(=O)[C@@H]1CCCN1C(=O)Cc1cccc2ccccc12)C(=O)Nc1ccccc1C(N)=O [DC541, (S)-N-((S)-6-amino-1-((2-carbamoylphenyl)amino)-1-oxohexan-2-yl)-1-(2-(naphthalen-1-yl)acetyl)pyrrolidine-2-carboxamide] |  |  |  |  |  |  | IC50 [2]: > 100 µM; IC50 [3]: ~30 µM
Cc1ncsc1-c1ccc(CNC(=O)[C@@H]2C[C@@H](O)CN2C(=O)[C@H](C(C)C)N2Cc3ccccc3C2=O)c(OCCNC(=O)c2ccccc2NC(=O)[C@H](CCCCN)NC(=O)[C@@H]2CCCN2C(=O)Cc2cccc3ccccc23)c1 [degrader 1, (2S,4R)-N-(2-(2-(2-((S)-6-amino-2-((S)-1-(2-(naphthalen-1-yl)acetyl)pyrrolidine-2-carboxamido)hexanamido)benzamido)ethoxy)-4-(4-methylthiazol-5-yl)benzyl)-4-hydroxy-1-((S)-3-methyl-2-(1-oxoisoindolin-2-yl)butanoyl)pyrrolidine-2-carbox amide] | neither compound displayed an antiproliferative effect | No significant cytotoxicity | 7.53 | No significant cytotoxicity | 18.1 |  | fluorescence of eGFP only (control plasmid) [5]: did not show obvious reduction of fluorescence; fluorescence of NTMT1-eGFP fusion protein [7]: most fluorescence signals were lost; degradation of NTMT2 ([8]; HCT116, various concentrations): cannot induce degradation of NTMT2; degradation of NTMT2 ([8]; HT29, various concentrations): cannot induce degradation of NTMT2; NTMT1 degradation after pre-treatment with proteasome inhibitor MG-132 ([9]; HCT116, 1 μM MG-132 for 2 h, then 50 μM compound 24 h): completely abolished; NTMT1 level (Western blot) ([9]; HCT116, 25 μM, 24 h): almost depleted; NTMT1 level within 24 h ([9]; HCT116, 50 μM, 24 h): almost completely depleted; CALR expression relative to inhibitor 4 (Western blot) [11]: ~ 1.4 fold; onset of pronounced change of NTMT1 levels ([12]; HT29, 50 μM): not observed until 6 h
Cc1ncsc1-c1ccc(CNC(=O)[C@@H]2C[C@@H](O)CN2C(=O)[C@H](C(C)C)N2Cc3ccccc3C2=O)c(OCCOCCNC(=O)c2ccccc2NC(=O)[C@H](CCCCN)NC(=O)[C@@H]2CCCN2C(=O)Cc2cccc3ccccc23)c1 [degrader 2, (2S,4R)-N-(2-(2-(2-(2-((S)-6-amino-2-((S)-1-(2-(naphthalen-1-yl)acetyl)pyrrolidine-2-carboxamido)hexanamido)benzamido)ethoxy)ethoxy)-4-(4-methyl-thiazol-5-yl)benzyl)-4-hydroxy-1-((S)-3-methyl-2-(1-oxoisoindolin-2-yl)butanoyl)pyrrolidine-2-carboxamide] |  |  | 79.7 |  | 53.7 | ≥ 9 | 
Cc1ncsc1-c1ccc(CNC(=O)[C@@H]2C[C@@H](O)CN2C(=O)[C@H](C(C)C)N2Cc3ccccc3C2=O)c(OCCOCCOCCOCCNC(=O)c2ccccc2NC(=O)[C@H](CCCCN)NC(=O)[C@@H]2CCCN2C(=O)Cc2cccc3ccccc23)c1 [degrader 3, (2S,4R)-N-(2-((1-(2-((S)-6-amino-2-((S)-1-(2-(naphthalen-1-yl)acetyl)pyrrolidine-2-carboxamido)hexanamido)phenyl)-1-oxo-5,8,11-trioxa-2-azatridecan-13-yl)oxy)-4-(4-methylthiazol-5-yl)benzyl)-4-hydroxy-1-((S)-3-methyl-2-(1-oxoisoindolin-2-yl)butanoyl)pyrrolidine-2-carboxamide] |  |  | 66.4 |  | 53.7 | ≥ 9 | 
Cc1ncsc1-c1ccc(CNC(=O)[C@@H]2C[C@H](O)CN2C(=O)[C@H](C(C)C)N2Cc3ccccc3C2=O)c(OCCNC(=O)c2ccccc2NC(=O)[C@H](CCCCN)NC(=O)[C@@H]2CCCN2C(=O)Cc2cccc3ccccc23)c1 [inhibitor 4, (2S,4S)-N-(2-(2-(2-((S)-6-amino-2-((S)-1-(2-(naphthalen-1-yl)acetyl)pyrrolidine-2-carboxamido)hexanamido)benzamido)ethoxy)-4-(4-methylthiazol-5-yl)benzyl)-4-hydroxy-1-((S)-3-methyl-2-(1-oxoisoindolin-2-yl)butanoyl)-pyrrolidine-2-carboxamide] | neither compound displayed an antiproliferative effect | No significant cytotoxicity |  | No significant cytotoxicity |  |  | NTMT1 level relative to DMSO control ([9]; HCT116, 50 μM, 24 h): unable to reduce NTMT1 levels; NTMT1 level relative to DMSO control ([12]; HT29, 50 μM, 24 h): unable to reduce NTMT1 levels

From PMC10520980 (European journal of medicinal chemistry, 2022)
